Assay results of several laboratories.
Each line is one published result; the experiments were not run side by side.

SMILES	cell line	test	setting	IC50
CCc1c2c(nc3ccc(O)cc13)-c1cc3c(c(=O)n1C2)COC(=O)[C@]3(O)CC	HCCLM3	cell growth or viability, MTT	72 h	3080 nM
NCC(=O)O	HFF	cell growth or viability, MTT	48 h	252000 nM
COc1ccccc1-c1c(C)oc2cc(OC(=O)c3cccs3)ccc2c1=O	human Neutrophil	cell migration, inhibitor		320 nM
COC(=O)CCC1=CC2C=CC=CC1C2C1CCCCC1=O (stereo not shown)	U-937	cell growth or viability, flow cytometry		171 nM
CC(C)C[C@H](NC(=O)[C@H](Cc1ccccc1)NC(=O)c1cnccn1)B(O)O	EFO-27	cell growth or viability, ATP luminescence		21 nM
CCc1cc2c(=O)c(-c3nc4ccccc4n3C)c(C)oc2cc1OC(C)=O	human Neutrophil	cell migration, inhibitor		27 nM
Nc1ncc(-c2cnn(C3CCNCC3)c2)cc1-c1nnc(CC2CC2)o1	U-937	cell growth or viability, trypan blue	72 h	380 nM
Cc1cc(=O)oc2ccc(-c3cc(-c4ccc(Br)cc4)nc(N)n3)c(O)c12	KB	cell growth or viability, MTT	72 h	> 128 µg/mL
Oc1ccc(Nc2nc(-c3ccc(Cl)cc3)cs2)cc1	UACC-903	cell growth or viability, MTS	72 h	33600 nM
COc1cc(OC)c(/C=C/S(=O)(=O)Nc2ccc(OC)c(N)c2)c(OC)c1	RF48	cell growth or viability, trypan blue	96 h	4 nM
COc1ccc(-c2cncc(N[C@@H](C)c3cccc(NC(=O)c4cncc(C)c4)c3)n2)cc1OC	NCI-H1703	cell growth or viability, ATP luminescence	72 h	32 nM
COc1cc(Nc2nccc(-c3cnn4nc(OC)ccc34)n2)cc(C(F)(F)F)c1	NCI-H1703	cell growth or viability, ATP luminescence		220 nM
O=C1CCCCC1C1C2C=CC=CC1C(CCN1C(=O)c3ccccc3C1=O)=C2 (stereo not shown)	U-937	cell growth or viability, flow cytometry		27 nM
COc1ccc(C=CC(=O)c2cccc([N+](=O)[O-])c2)cc1OC	J774	cell growth or viability, MTT	24 h	25 µg/mL
O=C(N/N=C/c1c(O)ccc2ccccc12)c1cc(-c2ccc3ccccc3c2)n[nH]1	UACC-903	cell growth or viability, MTS	48 h	10900 nM
COc1ccccc1-c1c(C)oc2cc(OC(=O)c3ccco3)ccc2c1=O	human Neutrophil	cell migration, inhibitor		430 nM
COc1ccc(-c2cc(-c3ccc4oc(=O)cc(C)c4c3O)nc(N)n2)cc1	KB	cell growth or viability, MTT	72 h	> 128 µg/mL
O=C(Oc1ccc2c(=O)c(-c3ccccc3)c(C(F)(F)F)oc2c1)c1cccs1	human Neutrophil	cell migration, inhibitor		640 nM
Oc1ccc(/C=C/c2cc(O)cc(O)c2)cc1	J774	cell growth or viability, resazurin	48 h	162000 nM
COc1ccc(C=CC(=O)c2ccc(Cl)cc2Cl)cc1OC	J774	cell growth or viability, MTT	24 h	6.25 µg/mL
CCCCC1=CC2C=CC=CC1C2C1CCCCC1=O (stereo not shown)	U-937	cell growth or viability, flow cytometry		35 nM
COc1cccc2c1C(=O)c1c(O)c3c(c(O)c1C2=O)C[C@@](O)(C(=O)CO)C[C@@H]3O[C@H]1C[C@H](N)[C@H](O)[C@H](C)O1	KB	cell growth or viability, neutral red	48 h	0.93 µg/mL
Cc1ccc(-c2cc(-c3ccc4oc(=O)cc(C)c4c3O)nc(N)n2)cc1	KB	cell growth or viability, MTT	72 h	> 128 µg/mL
COc1ccccc1-c1c(C(F)(F)F)oc2cc(OC(=O)C3CC3)ccc2c1=O	human Neutrophil	cell migration, inhibitor		360 nM
CCCCCC/C=C1\CC2C=CC=CC1C2C1CCCCC1=O (stereo not shown)	U-937	cell growth or viability, flow cytometry		34 nM
Cc1cc(=O)oc2ccc(-c3cc(-c4cccc(Cl)c4)nc(N)n3)c(O)c12	KB	cell growth or viability, MTT	72 h	> 128 µg/mL
CC(C)(C)SCCCC1=CC2C=CC=CC1C2C1CCCCC1=O (stereo not shown)	U-937	cell growth or viability, flow cytometry		61 nM
O=C(Oc1ccc2c(=O)c(-c3ccccc3Cl)c(C(F)(F)F)oc2c1)c1cccs1	human Neutrophil	cell migration, inhibitor		80 nM
